# Screens (PubChem)
# In the library only some 4.8% were active in any assay of this set; here they are far more common.
# Efflux pump mplx: blocks antifungal efflux pumps in multiplex yeast assay; S. cerevisiae Candida pump triplex, Nile Red efflux; inhibition, % at 10 µM; hit rate 0.44% among 330,000; AID 485275;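 active = plate passing quality check with inhibition over a set limit, or well fluorescence over plate mean plus 4 SD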;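 also: Nile Red retained in pooled yeast measured as flow cytometry median fluorescence; 0% = buffer negative control and 100% = Enniatin B positive control; higher means more Nile Red kept so more efflux inhibition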
# SUMO Mot1 rescue: SUMOylation pathway inhibition by Mot1-301 growth rescue | growth rescue, % at 18.8 µM | S. cerevisiae Mot1-301 growth rescue, ATP luminescence, 38.5C; percent above DMSO median, 100 means doubled | AID 2716 | hit rate 1% among 320,000;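 active = every valid replicate shows activation above 250% relative to neutral control wells; inactive = the rest, any valid replicate at or below 250%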;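 also: OY570 slx delta 5 strain wells were the positive control but not used for scaling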
# WT yeast gro inh: growth inhibition of WT yeast, mitochondrial fusion screen; mitochondrial fusion phenotypic screen, WT strain; inhibition, % at 10 µM; hit rate 2.1% among 190,000; in the data active = inhibition above about 58%; tested in S. cerevisiae
# Beta cell apopt: blocks beta cell apoptosis; AID 435005; INS-1E cytokine-induced death, ATP luminescence, 48 h; percent of positive-control rescue, neutral wells zero; protection from apoptosis, % (no concentration beside the values); hit rate 0.8% among 300,000;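 active = Every replicate reaches about 75%, or at least half do and their mean reaches it too, limit read from the data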;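 also: 0% = cytokine-treated negative control wells and 100% = positive control rescue; higher means more ATP so stronger rescue from cytokine killing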
# CSC inhib: blocks cancer stem cells; inhibition, % at 7.5 µM; cancer stem cell-like cells viability, luminescence; hit rate 1.1% among 300,000; in the data active = inhibition above about 75%; tested in HMLE shEcad cells
# T cruzi repl: blocks replication of Trypanosoma cruzi | T. cruzi beta-gal in NIH3T3, luminescence, 90 h | inhibition, % (no concentration beside the values) | hit rate 1.4% among 300,000 | AID 1885;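 active = mean inhibition across valid replicates above about 55%, limit read from the data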;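 also: signal also drops with host cell toxicity which is not excluded here; 0% = plate median of DMSO wells and 100% = zero luminescence signal; higher percent means less beta-gal luminescence so fewer parasites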
#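 Assay system: NIH/3T3 fibroblasts plus reporter T. cruzi. Amount: NIH/3T3 cells, 5,000 per well. Buffer or medium: DMEM, 2% fetal bovine serum. Doses: compound pinned at 50 nL/well, DMSO. Schedule: ≥90 h infection period, 3 h prior cell attachment. Signal: luminescent β-galactosidase signal after 60 min lysis. Read-out: parasite load inhibition, %.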
# Yeast Mot1 SUMO: SUMO pathway inhibitors in yeast Mot1-301 growth; S. cerevisiae Mot1-301 galactose growth, ATP luminescence, 24 h; -100 = growth of slx-deleted rescue strain; growth activity, percent, % at 42 µM; shares compounds with SUMO Mot1 rescue; 2,300 tested, under 10 active;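 active = Signal drops as the depositor expects, and the fitted half-maximal dose is no more than ten times the top valid tested dose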;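 also: more negative values mean stronger growth rescue toward the control strain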
# * = called active by the depositor; . = not tested or not shown; + = active, no number; [ ] = dose if it differs, or a comment.
SMILES,Efflux pump mplx,SUMO Mot1 rescue,WT yeast gro inh,Beta cell apopt,CSC inhib,T cruzi repl,Yeast Mot1 SUMO
O=C(Nc1c(C(=O)N2CCOCC2)cnn1-c1ccccc1)c1ccc(F)cc1,1,-7,.,-2,8,6,.
Cc1cc(O)c(/C=N/Nc2cccc(Cl)c2)c(=O)o1,0,416*,45,-7,12,20,0
CN(/N=C/c1cccnc1)c1cnc2ccccc2n1,0,108,-3,7,3,18,.
COc1ccc(-c2nc3c(c(SCC(=O)N4CCOCC4)n2)Cc2c(CO)cnc(C)c2O3)cc1,0,380*,.,3,8,1,0
O=c1[nH]c(CSc2nnc3ccccn23)nc2cc(C(F)(F)F)ccc12,0,-7,-3,-5,-3,-18,.
C=CCn1c(=O)c(C(=O)NC(C)c2ccccc2)c(O)c2ccccc21 (stereo not given),0,-4,.,0,4,-3,.
CCc1ccc(-c2nc(CS(=O)CC(=O)NCc3ccc4c(c3)OCO4)c(C)o2)cc1 (stereo not given),0,-10,.,2,32,-2,.
CC(Cc1cccs1)NC(=S)Nc1ccc(Cl)c(Cl)c1 (stereo not given),0,7,57,-3,20,-11,.
O=C1CC(=O)C(n2cncn2)C(c2ccc(Cl)cc2Cl)C1 (stereo not given),0,+,13,-2,.,-11,0
CCOC(=O)c1sc2ncn(C(CC)C(=O)OCC)c(=O)c2c1C (stereo not given),0,592*,23,-3,-12,-7,0
Cc1ccccc1-c1nc(CSc2nc3c(c(=O)[nH]2)CCC3)c(C)o1,0,-8,15,-7,-1,-4,.
COc1ccc(/C=N/Nc2nc(Nc3ccccc3)nc(N3CCCC3)n2)cc1,0,5,20,.,0,28,.
C/C(=N\NC(=O)CNC(=O)c1ccc(F)cc1)c1ccco1,0,6,.,-2,-27,7,.
O=C(Nc1ccc(N2CCN(C(=O)c3cccs3)CC2)cc1)c1ccco1,0,1,.,5,-2,0,.
CCN(CC)CCCn1c(=S)[nH]c2ccc(Cl)cc2c1=O,0,631*,15,1,.,-11,0
CCCCN(C)C(=O)Cn1ncc2c3ccccc3n(CCC)c2c1=O,0,-9,.,1,1,0,.
Cc1ccc(N2C(=O)C(Cl)=C(NCc3ccccc3)C2=O)c(C)c1,0,7,22,-3,-6,4,.
COC(=O)Cc1ccc(NC(=S)N2CCN(c3cc(Cl)ccc3C)CC2)cc1,0,291,11,1,3,1,.
O=C(/C=C/c1ccco1)NC(=S)Nc1nc(-c2ccc(Cl)cc2)cs1,0,-6,-5,-2,.,-5,.
Cc1sc(NC(=S)NC(=O)C2CCCCC2)c(C(N)=O)c1C,0,5,-6,-6,-5,-6,.
Cc1ccc(NC(=O)c2cccc(Oc3ccc([N+](=O)[O-])cc3)c2)c(C(=O)O)c1,0,2,.,-4,40,-4,.
COc1cc2c(=O)n(-c3ccc(C)cc3)c(=O)n(CC(=O)c3ccc4c(c3)OCO4)c2cc1OC,0,694*,-78,-7,.,4,0
CCOc1ccc(N(CC(=O)NC2CCC(C)CC2)S(=O)(=O)c2c(C)noc2C)cc1 (stereo not given),0,461*,.,5,-8,25,0
COc1cc(C(=O)Nc2ccc3c(c2)OCCO3)ccc1-n1cnnn1,0,+,-17,6,-5,-4,0
O=C(CSc1nccc(-c2cccs2)n1)Nc1cccc(Cl)c1,0,-12,.,3,21,0,.
SMILES,Efflux pump mplx,SUMO Mot1 rescue,WT yeast gro inh,Beta cell apopt,CSC inhib,T cruzi repl,Yeast Mot1 SUMO
Cc1c(C(=O)Nc2c(C)n(C)n(-c3ccccc3)c2=O)oc2ccc(Cl)cc12,0,10,.,-3,2,-6,.
COc1ccc(N2CCN(C3CCCN(Cc4cccc(OC)c4)C3)CC2)cc1 (stereo not given),0,667*,.,-4,4,38,0
CCSc1ccc(-c2nn(-c3ccccc3)cc2/C=C(/C#N)C(=O)NCCCOC)cc1,0,-8,-3,-1,20,.,.
Cc1sc(NC(=O)c2cccs2)nc1-c1ccccc1,-1,5,4,-1,14,8,.
O=C(CN1c2ccccc2Sc2ccccc21)N/N=C/c1ccc(Cl)cc1Cl,0,453*,.,0,25,49,1[21 µM]
COc1ccc(-c2cc(=O)c3cc(O)ccc3o2)cc1,0,554*,-17,-2,-4,5,0
CC(=O)c1sc(NC(=O)C=C(C)C)nc1C,0,2,9,1,.,-21,.
COc1ccc(C2NC(=O)c3ccccc3O2)cc1 (stereo not given),0,529*,.,-7,-12,-7,0
CS(=O)(=O)N1CCCC(C(=O)NCc2ccco2)C1 (stereo not given),0,384*,-1,-4,5,-7,0
CN1CCCCC1=NCCCn1cnc2c1c(=O)n(C)c(=O)n2C,0,602*,-3,4,-6,-13,0
CC(C)CCNC(=O)Nc1ccc2c(c1)N(C)C(=O)CS2,0,+,10,17,-14,7,0
Cc1sc2nc(N)sc2c1C,0,+,2,7,-9,.,0
CCN(CC)c1nc2c(c(=O)[nH]c(=O)n2C)n1CCOc1ccccc1,0,710*,.,-1,-15,5,0
CC1CCN(Cc2nnnn2-c2cccc([N+](=O)[O-])c2)CC1,0,0,2,-6,2,12,.
CCOC(=O)c1c(C)[nH]c(C(=O)OCC(=O)Nc2sccc2C(N)=O)c1C,0,-9,.,48,43,10,.
CCN(CC)S(=O)(=O)c1ccc(C(=O)NCCc2cc3c(OC)ccc(OC)c3[nH]c2=O)cc1,0,438*,24,-1,12,26,0
CC1CCN(S(=O)(=O)c2ccc(NC(=O)c3cccs3)cc2)CC1,0,415*,-12,5,.,15,1
COc1ccc(N2CCN(C(=O)CNC(=O)Cc3ccc(Cl)cc3)CC2)cc1,0,410*,.,-5,2,4,0
CCOP(=O)(OCC)c1nc(/C=C/c2ccccc2)oc1NCc1ccc(OC)cc1,0,-19,9,10,5,21,.
